Assay results from ChEMBL document CHEMBL1154186, “Synthesis, kinase inhibitory potencies, and in vitro antiproliferative evaluation of new Pim kinase inhibitors” (J Med Chem, 2009).
pIC50: −log10 of the molar value.

Legend:
[1] = Inhibition of PKA assessed as residual enzyme activity at 10 uM relative to untreated control
Summary of the method: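 PKA (5-20 m-units) was assayed in 8 mM Mops pH 7.5 and 0.2 mM EDTA, with LRRASLG at 300 µM and [γ-33P]ATP at 20 µM plus 10 mM Mg acetate, 30 min at 21 °C, then P81 filter capture. Compound at 10 µM; % residual activity versus uninhibited control, duplicates.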

DU-145 = assay: Antiproliferative activity against human DU145 cells after 48 hrs by resazurin dye reduction assay; format: functional, cell-based; conditions: DU-145, 48 h
Summary of the method: (§1)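 Cells (human fibroblast primary culture, or PC3, DU145 or PA1 cancer lines) were kept as monolayers in Glutamax MEM with Earle's salts, 10% FCS, pyruvate, nonessential amino acids and gentamicin, at 37 °C in 5% CO2. 5×10^3 cells/well adhered for 16 h, then had 48 h continuous drug exposure (20 mM DMSO stock). Resazurin 25 µg/mL for 1 h; fluorescence ex 530/em 590 nm. IC50 from blank-corrected concentration–survival curves versus control wells.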

[2] = molecular target: Protein kinase C alpha type (Homo sapiens) (UniProt P17252); assay: Inhibition of PKCalpha assessed as residual enzyme activity at 10 uM relative to untreated control
Summary of the method: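 Histone H1 (0.1 mg/mL) as substrate, 20 µM [γ-33P]ATP, 10 mM Mg acetate. Run 30 min at 21 °C with 10 µM compound. Radiolabel captured on P81 filters. Expressed as % of uninhibited control, duplicates.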

[3] = molecular target: Calcium/calmodulin-dependent protein kinase kinase 2 (Homo sapiens) (UniProt Q96RR4); assay: Inhibition of CAMKKbeta assessed as residual enzyme activity at 10 uM relative to untreated control
Chain of Calcium/calmodulin-dependent protein kinase kinase 2 (Homo sapiens) (Q96RR4 2-588 limits assumed): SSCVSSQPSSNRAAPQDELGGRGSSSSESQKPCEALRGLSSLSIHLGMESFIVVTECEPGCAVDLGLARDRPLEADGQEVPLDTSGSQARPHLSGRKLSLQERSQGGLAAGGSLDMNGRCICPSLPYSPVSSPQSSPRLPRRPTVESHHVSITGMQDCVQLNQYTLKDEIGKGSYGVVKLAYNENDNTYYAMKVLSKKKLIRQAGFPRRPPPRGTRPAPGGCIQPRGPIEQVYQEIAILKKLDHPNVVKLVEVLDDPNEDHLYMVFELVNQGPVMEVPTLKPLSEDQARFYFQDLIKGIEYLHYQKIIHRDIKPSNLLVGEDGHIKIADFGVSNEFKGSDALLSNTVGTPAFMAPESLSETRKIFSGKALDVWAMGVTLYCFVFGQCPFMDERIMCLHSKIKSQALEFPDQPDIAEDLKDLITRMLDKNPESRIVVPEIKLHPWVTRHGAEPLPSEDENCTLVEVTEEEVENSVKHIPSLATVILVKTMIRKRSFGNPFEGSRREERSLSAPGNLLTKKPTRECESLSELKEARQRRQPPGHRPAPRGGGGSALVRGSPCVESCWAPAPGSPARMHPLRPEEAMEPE

[4] = Antiproliferative activity against human fibroblasts after 48 hrs by resazurin dye reduction assay; format: cell-based; conditions: Fibroblast; summary of the method: as §1
PC-3 = assay: Antiproliferative activity against human PC3 cells after 48 hrs by resazurin dye reduction assay; format: functional, cell-based; conditions: PC-3, 48 h; summary of the method: as §1
[5] = molecular target: Serine/threonine-protein kinase N2 (Homo sapiens) (UniProt Q16513); assay: Inhibition of PRK2 assessed as residual enzyme activity at 10 uM relative to untreated control
Chain of Serine/threonine-protein kinase N2 (Homo sapiens) (Q16513 whole entry, looked up): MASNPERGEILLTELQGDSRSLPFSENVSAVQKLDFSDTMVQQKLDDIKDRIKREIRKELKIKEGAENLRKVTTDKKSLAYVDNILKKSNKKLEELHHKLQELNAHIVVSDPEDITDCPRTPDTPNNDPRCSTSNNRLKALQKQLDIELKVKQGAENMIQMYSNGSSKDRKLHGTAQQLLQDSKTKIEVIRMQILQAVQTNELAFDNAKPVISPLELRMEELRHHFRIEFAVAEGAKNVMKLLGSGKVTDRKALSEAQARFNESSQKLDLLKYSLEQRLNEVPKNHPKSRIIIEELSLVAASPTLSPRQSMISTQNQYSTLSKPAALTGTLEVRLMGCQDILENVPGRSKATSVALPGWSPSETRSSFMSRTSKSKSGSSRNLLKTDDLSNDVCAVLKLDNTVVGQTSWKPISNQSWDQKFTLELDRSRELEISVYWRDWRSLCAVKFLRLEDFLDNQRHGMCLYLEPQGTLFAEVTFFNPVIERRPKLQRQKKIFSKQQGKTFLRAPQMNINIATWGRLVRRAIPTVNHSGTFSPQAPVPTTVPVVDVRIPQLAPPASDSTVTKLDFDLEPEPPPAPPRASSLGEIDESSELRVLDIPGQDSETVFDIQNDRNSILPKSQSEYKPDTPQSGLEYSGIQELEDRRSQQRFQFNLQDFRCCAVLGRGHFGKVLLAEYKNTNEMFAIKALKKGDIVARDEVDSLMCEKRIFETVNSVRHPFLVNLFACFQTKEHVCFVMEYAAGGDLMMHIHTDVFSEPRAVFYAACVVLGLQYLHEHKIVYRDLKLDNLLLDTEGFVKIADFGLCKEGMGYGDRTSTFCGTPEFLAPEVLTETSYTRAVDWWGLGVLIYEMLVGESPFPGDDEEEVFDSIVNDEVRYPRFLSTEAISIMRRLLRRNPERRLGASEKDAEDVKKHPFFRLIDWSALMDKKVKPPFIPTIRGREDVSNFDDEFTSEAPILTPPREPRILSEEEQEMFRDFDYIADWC
Summary of the method: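 Tris/HCl pH 7.5, EGTA, 2-mercaptoethanol buffer, 30 min, 21 °C, compound at 10 µM. Radioactive phosphate measured on P81 filters. Residual activity as % of uninhibited incubations, duplicates.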

[6] = molecular target: T1, MAP kinase-activated protein kinase 5 (Homo sapiens) (UniProt Q8IW41); assay: Inhibition of PRAK assessed as residual enzyme activity at 10 uM relative to untreated control
T1 sequence (whole entry): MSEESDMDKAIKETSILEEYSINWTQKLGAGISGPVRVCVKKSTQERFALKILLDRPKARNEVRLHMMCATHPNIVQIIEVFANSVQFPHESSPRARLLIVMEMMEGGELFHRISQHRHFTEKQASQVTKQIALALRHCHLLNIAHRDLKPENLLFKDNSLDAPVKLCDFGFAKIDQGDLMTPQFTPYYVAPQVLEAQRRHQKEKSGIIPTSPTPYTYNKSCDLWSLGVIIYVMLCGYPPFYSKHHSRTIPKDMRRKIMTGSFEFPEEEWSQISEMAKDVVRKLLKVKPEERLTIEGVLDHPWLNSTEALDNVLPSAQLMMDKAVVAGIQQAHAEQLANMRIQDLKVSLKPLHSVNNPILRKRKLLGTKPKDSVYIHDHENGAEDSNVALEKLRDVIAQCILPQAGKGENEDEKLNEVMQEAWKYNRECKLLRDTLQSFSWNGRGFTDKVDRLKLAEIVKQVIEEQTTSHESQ

[7] = Inhibition of PHK assessed as residual enzyme activity at 10 uM relative to untreated control
PA-1 = assay: Antiproliferative activity against human PA1 cells after 48 hrs by resazurin dye reduction assay; format: functional, cell-based; conditions: PA-1, 48 h; summary of the method: as §1
[8] = molecular target: Ribosomal protein S6 kinase beta-1 (Homo sapiens) (UniProt P23443); assay: Inhibition of S6K1 assessed as residual enzyme activity at 10 uM relative to untreated control
Chain of Ribosomal protein S6 kinase beta-1 (Homo sapiens) (P23443 whole entry, looked up): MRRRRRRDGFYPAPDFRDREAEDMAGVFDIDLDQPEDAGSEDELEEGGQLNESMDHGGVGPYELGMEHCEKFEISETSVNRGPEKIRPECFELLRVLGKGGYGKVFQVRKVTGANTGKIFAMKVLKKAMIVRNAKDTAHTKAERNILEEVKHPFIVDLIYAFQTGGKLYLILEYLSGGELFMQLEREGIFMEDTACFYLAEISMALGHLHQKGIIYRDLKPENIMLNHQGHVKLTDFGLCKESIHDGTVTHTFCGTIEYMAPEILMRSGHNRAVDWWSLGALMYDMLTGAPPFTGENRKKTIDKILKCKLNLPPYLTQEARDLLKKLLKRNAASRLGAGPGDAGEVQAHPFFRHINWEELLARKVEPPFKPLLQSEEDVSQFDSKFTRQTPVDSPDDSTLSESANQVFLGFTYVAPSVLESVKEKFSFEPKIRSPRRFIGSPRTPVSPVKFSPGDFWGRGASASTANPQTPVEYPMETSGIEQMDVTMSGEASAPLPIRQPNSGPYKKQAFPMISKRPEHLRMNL
Summary of the method: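 Buffer Tris/HCl pH 7.5, EGTA and 2-mercaptoethanol. 30 min at 21 °C, compound at 10 µM. P81 filter read-out. Residual activity versus control, duplicates.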

[9] = molecular target: Serine/threonine-protein kinase pim-2 (Homo sapiens) (UniProt Q9P1W9); assay: Inhibition of Pim-2 assessed as residual enzyme activity at 10 uM relative to untreated control
Chain of Serine/threonine-protein kinase pim-2 (Homo sapiens) (Q9P1W9 whole entry, looked up): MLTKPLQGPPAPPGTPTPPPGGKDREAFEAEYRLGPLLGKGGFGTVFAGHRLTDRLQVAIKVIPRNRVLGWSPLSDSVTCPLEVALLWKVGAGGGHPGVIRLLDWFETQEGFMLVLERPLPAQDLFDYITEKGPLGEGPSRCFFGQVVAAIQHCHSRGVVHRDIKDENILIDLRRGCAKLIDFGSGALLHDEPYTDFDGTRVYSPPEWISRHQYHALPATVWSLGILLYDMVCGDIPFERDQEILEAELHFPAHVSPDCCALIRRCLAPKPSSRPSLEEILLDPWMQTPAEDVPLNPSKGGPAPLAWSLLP

Activity [1] [%] | pIC50 (DU-145) | Activity [2] [%] | Activity [3] [%] | pIC50 (PC-3) | Activity [5] [%] | Activity [6] [%] | Activity [7] [%] | Activity [8] [%] | Activity [9] [%] | Compound | pIC50 [4] | pIC50 (PA-1)
60 | 4.59 | 84 | 56 | 5.02 | 31 | 72 | 33 | – | – | O=Cc1c[nH]c2c1ccc1c3ccccc3[nH]c12 | 4.68 | 5.35
96 | – | 103 | 87 | – | 84 | 114 | 71 | 87 | 77 | c1ccc2c(c1)[nH]c1c3cc[nH]c3ccc21 | – | –
95 | – | 111 | 93 | – | 95 | 97 | 90 | 89 | 62 | c1ccc2c(c1)[nH]c1c2ccc2cc[nH]c21 | – | –
83 | – | 95 | 102 | – | 101 | 114 | 88 | 82 | 102 | O=Cc1c[nH]c2ccc3c4ccccc4[nH]c3c12 | – | –
